Test [1] has as its system Mus musculus. The test can be described thus: Reduction in serum cholesterol in CF1 mice on day 16 following 20 mg/kg i.p. o.d. for 16 days. It counts as functional. The conditions noted are these: ip, 384 h, route intraperitoneal. Summed up: (§1)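 Mice dosed at 20 mg/kg per day for 16 days. On days 9 and 16, blood was taken by tail-vein bleeding into nonheparinized microcapillary tubes and spun for 3 min to give serum. Serum cholesterol was measured by a modified Liebermann–Burchard reaction.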

Test [2] deals with Mus musculus. The test can be described thus: Reduction in serum triglyceride in CF1 mice on day 14 following 20 mg/kg i.p. o.d. for 16 days. The conditions noted are these: ip.
Test [3] relates to Mus musculus. The test can be described thus: Reduction in serum cholesterol in CF1 mice on day 9 following 20 mg/kg i.p. o.d. for 16 days. The test is classed as functional. The conditions noted are these: ip, route intraperitoneal. Put shortly:
as §1

Structures are written as SMILES.

Take `CCOC(=O)CCN(C(C)=O)C(C)=O`: the inhibition in vivo (in general, how much of the control response was suppressed) at 20 mg/kg in the test with Mus musculus [1] turned out to be 25%; with Mus musculus [3], 11%. Moreover, the serum triglyceride % inhibition at 20 mg/kg in the test with Mus musculus [2] turned out to be 11%.
As to `CC(=O)N(CCC(=O)O)C(C)=O`, the inhibition in vivo at 20 mg/kg with Mus musculus [1] was 21%; in the test on Mus musculus [3], 20%. This molecule returned a serum triglyceride % inhibition at 20 mg/kg with Mus musculus [2] of 21%.
Take `CC(=O)CCN(C(C)=O)C(C)=O`: the figures for the inhibition in vivo at 20 mg/kg in the test on Mus musculus [1] and in the test with Mus musculus [3] were 30% and 14%, respectively. Moreover, the serum triglyceride % inhibition at 20 mg/kg in the test on Mus musculus [2] came out at 20%.
For `O=C(O)CCN1C(=O)CCC1=O` the same measures were 39%, 32% and 44%.
On the same counts, the results for `CC(=O)CCn1c(=O)c2ccccc2c2ccccc2c1=O` are 23%, 23% and 10%.
With `CCCCN1C(=O)CCC1=O`, the inhibition in vivo at 20 mg/kg with Mus musculus [1] came to 15%; in the test on Mus musculus [3], 0%. Besides, the serum triglyceride % inhibition at 20 mg/kg in the test with Mus musculus [2] is 35%.
For `CC(=O)CCN(C(=O)c1ccccc1)C(=O)c1ccccc1` the same measures were 26%, 23% and 39%.
As for `CCOC(=O)CCN1C(=O)CCC1=O`, the values for the inhibition in vivo at 20 mg/kg in the test on Mus musculus [1] and with Mus musculus [3] were 23% and 11%, respectively. This molecule showed a serum triglyceride % inhibition at 20 mg/kg in the test on Mus musculus [2] of 23%.
As to `O=C(NC(=O)c1ccccc1)c1ccccc1`, the inhibition in vivo at 20 mg/kg came to 35% with Mus musculus [1] and 14% in the test with Mus musculus [3]. Moreover, the serum triglyceride % inhibition at 20 mg/kg with Mus musculus [2] was found to be 7%.
On the same counts, the results for `CCCCn1c(=O)c2ccccc2c2ccccc2c1=O` are 23%, 22% and 48%.
For the molecule `O=c1[nH]c(=O)c2ccccc2c2ccccc12`, the inhibition in vivo at 20 mg/kg in the test with Mus musculus [1] is 18%; with Mus musculus [3] it was 19%. The molecule also gave a serum triglyceride % inhibition at 20 mg/kg in the test on Mus musculus [2] of 19%.
With `O=C(O)CCn1c(=O)c2ccccc2c2ccccc2c1=O`, the results for the inhibition in vivo at 20 mg/kg with Mus musculus [1] and with Mus musculus [3] were 16% and 12%, respectively. In the test on Mus musculus [2], the serum triglyceride % inhibition at 20 mg/kg came to 25%.
On the same counts, the results for `CCCCN(C(C)=O)C(C)=O` are 20%, 11% and 0%.
For `CCCCN(C(=O)c1ccccc1)C(=O)c1ccccc1`, the inhibition in vivo at 20 mg/kg with Mus musculus [1] turned out to be 19%; in the test with Mus musculus [3], 23%. In addition, the serum triglyceride % inhibition at 20 mg/kg with Mus musculus [2] is 30%.
On the same counts, the results for `CC(=O)CCN1C(=O)CCC1=O` are 10%, 12% and 25%.
As for `CCOC(=O)C(C)(C)Oc1ccc(Cl)cc1` [CLOFIBRATE], the results for the inhibition in vivo at 20 mg/kg with Mus musculus [1] and in the test on Mus musculus [3] were 13% and 12%, respectively. Also, the serum triglyceride % inhibition at 20 mg/kg with Mus musculus [2] worked out at 25%.
Regarding `CC(=O)NC(C)=O` [DIACETAMIDE], the inhibition in vivo at 20 mg/kg turned out to be 18% in the test with Mus musculus [1] and 4% in the test on Mus musculus [3]. The same molecule registered a serum triglyceride % inhibition at 20 mg/kg in the test with Mus musculus [2] of 2%.
For `O=C1NC(=O)c2ccccc21` [PHTHALIMIDE] the same measures were 43%, 37% and 56%.
On the same counts, the results for `O=C1CCC(=O)N1` [SUCCINIMIDE] are 27%, 2% and 32%.
